Converted amounts (≈) assume the structure as drawn. The source made the active and inactive calls. No cut-off for these calls is given here. Non-standard residues stand in square brackets, D forms with d. Residues, ends and D or L forms follow the SMILES beside them.
How the values were obtained:
Erythrocyte = experiment: Hemolytic activity in human RBC incubated for 4 hrs by visual analysis; type: toxicity, cell-based
Burkholderia cenocepacia = experiment: Antimicrobial activity against multidrug-resistant Burkholderia cenocepacia assessed as microbial growth inhibition incubated for 16 to 20 hrs by broth microdilution method; type: functional; settings: time 16-20 hrs
Method in brief: (§1)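 Broth microdilution in Mueller–Hinton broth pH 7.4. Peptides serially diluted 1/2 from 2 mg/mL water stocks over 0.5–64 μg/mL. Overnight LB colony culture diluted to OD600 0.022; roughly 5 × 10^5 CFU final inoculum. Static incubation at 37 °C for 16–20 h, then MTT added at room temperature. MIC is the lowest concentration with no visible growth, read by eye. Two independent duplicates.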

Staphylococcus aureus = experiment: Antimicrobial activity against methicillin-resistant Staphylococcus aureus COL assessed as microbial growth inhibition incubated for 16 to 20 hrs by MTT assay; type: functional; settings: time 16-20 hrs
Method in brief: as §1, with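 “7.4.” for “7.4. Peptides serially diluted 1/2 from 2 mg/mL water stocks over 0.5–64 μg/mL.”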

Pseudomonas aeruginosa [1] = experiment: Antimicrobial activity against Pseudomonas aeruginosa PAO1 assessed as bacterial killing at 8 ug/ml measured after 1 hr by time-kill assay; type: functional, organism-based; settings: dose 8.0 µg/ml
Method in brief: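 P. aeruginosa PAO1 from an overnight LB culture was diluted to 2 × 10^6 CFU/mL in MH, pH 7.4, then mixed 1:1 with peptide in MH and incubated at 37 °C with shaking at 180 rpm. Survivors were counted by plating 10-fold dilutions on LB agar at 0–6 h (37 °C, 10 h). Done in triplicate.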

[2] = Proteolytic stability in human serum assessed as drug degradation at 200 uM incubated for 10 mins by RP-HPLC analysis; type: ADME, cell-free
Acinetobacter baumannii = experiment: Antimicrobial growth against Acinetobacter baumannii ATCC 19606 assessed as microbial growth inhibition incubated for 16 to 20 hrs by broth microdilution method; type: functional; settings: time 16-20 hrs
Method in brief: (§2)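 Broth microdilution in MH broth, pH 7.4. An overnight LB colony culture (37 °C, 180 rpm) was diluted to OD600 0.022, giving about 5 × 10^5 CFU per well. MTT was then added, and MIC was read by eye as the lowest concentration without visible growth. Two independent duplicates were run.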

Pseudomonas aeruginosa [3] = experiment: Antimicrobial activity against Pseudomonas aeruginosa PAO1 assessed as microbial growth inhibition incubated for 16 to 20 hrs by broth microdilution method; type: functional; settings: time 16-20 hrs; method in brief: as §2
Escherichia coli = experiment: Antimicrobial activity against Escherichia coli W3110 assessed as microbial growth inhibition incubated for 16 to 20 hrs by broth microdilution method; type: functional; settings: time 16-20 hrs; method in brief: as §2
Klebsiella pneumoniae = experiment: Antimicrobial activity against Klebsiella pneumoniae NCTC418 assessed as microbial growth inhibition incubated for 16 to 20 hrs by broth microdilution method; type: functional; settings: time 16-20 hrs
Method in brief: as §1, with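 “7.4.” for “7.4. Peptides serially diluted 1/2 from 2 mg/mL water stocks over 0.5–64 μg/mL.”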

HEK293 = experiment: Cytotoxicity against HEK293 cells assessed as reduction in cell viability at 0 to 200 uM incubated for 24 hrs by Alamar blue assay; type: toxicity, cell-based; settings: human, hek293, 24 h, dose 0-200 µM
Method in brief: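 HEK293 cells were kept in DMEM with 10% FBS and penicillin/streptomycin, seeded at 4000 cells/well the day before, then exposed to peptide at 0–200 μM for 24 h at 37 °C, 5% CO2. Viability was read with 10% AlamarBlue for 3–5 h (ex 560/em 590 nm), normalized to untreated cells.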

Cell membrane = experiment: Induction of membrane disruption in bacterial membrane mimic EYPG vesicles assessed as carboxyfluorescein leakage at 10 ug/ml measured after 240 secs by fluorescence based assay; type: subcellular; settings: dose 10.0 µg/ml, time 240.0 sec
[4] = Induction of membrane disruption in eukaryotic inner membrane mimic EYPC vesicles assessed as carboxyfluorescein leakage at 10 ug/ml measured after 240 secs by fluorescence based assay; type: cell membranes; settings: dose 10.0 µg/ml, time 240.0 sec

Molecule | MHC (Erythrocyte) [µg/mL] | MIC (Burkholderia cenocepacia) [µg/mL] | MIC (Staphylococcus aureus) [µg/mL] | MIC (Pseudomonas aeruginosa [3]) [µg/mL] | MIC (Klebsiella pneumoniae) [µg/mL] | also measured
CC(C)C[C@H](NC(=O)[C@H](CC(C)C)NC(=O)[C@H](CC(C)C)NC(=O)[C@H](CCCCN)NC(=O)[C@H](CC(C)C)NC(=O)[C@H](CC(C)C)NC(=O)[C@H](CCCCN)NC(=O)[C@H](CC(C)C)NC(=O)[C@H](CC(C)C)NC(=O)[C@@H](CCCCN)NC(=O)[C@H](N)CCCCN)C(N)=O | < 15.6 | > 64 |  |  |  | 
CC(C)C[C@H](NC(=O)[C@H](CC(C)C)NC(=O)[C@H](CC(C)C)NC(=O)[C@H](CCCCN)NC(=O)[C@H](CC(C)C)NC(=O)[C@H](CC(C)C)NC(=O)[C@H](CCCCN)NC(=O)[C@H](CC(C)C)NC(=O)[C@H](CC(C)C)NC(=O)[C@@H](CCCCN)NC(=O)[C@@H](N)CCCCN)C(N)=O | < 15.6 | > 64 |  |  |  | 
CC(C)C[C@H](NC(=O)[C@H](CC(C)C)NC(=O)[C@H](CC(C)C)NC(=O)[C@@H](CCCNC(=N)N)NC(=O)[C@H](CC(C)C)NC(=O)[C@H](CC(C)C)NC(=O)[C@@H](CCCNC(=N)N)NC(=O)[C@H](CC(C)C)NC(=O)[C@H](CC(C)C)NC(=O)[C@@H](CCCNC(=N)N)NC(=O)[C@H](N)CCCNC(=N)N)C(N)=O (H-[dR][dR]LL[dR]LL[dR]LLL-NH2) | 125 |  | 2 (≈ 1.39 µM) |  |  | 
CC(C)C[C@H](NC(=O)[C@H](CC(C)C)NC(=O)[C@H](CCCCN)NC(=O)[C@H](CC(C)C)NC(=O)[C@H](CC(C)C)NC(=O)[C@@H](CCCCN)NC(=O)[C@H](N)CCCCN)C(=O)N[C@@H](CCCCN)C(=O)N[C@@H](CC(C)C)C(=O)N[C@@H](CC(C)C)C(=O)N[C@H](CC(C)C)C(N)=O | 125 | > 64 |  |  |  | Activity (Pseudomonas aeruginosa [1]): Active
CC(C)C[C@@H](NC(=O)[C@@H](CC(C)C)NC(=O)[C@@H](CC(C)C)NC(=O)[C@H](CCCCN)NC(=O)[C@@H](CC(C)C)NC(=O)[C@@H](CC(C)C)NC(=O)[C@H](CCCCN)NC(=O)[C@@H](CC(C)C)NC(=O)[C@@H](CC(C)C)NC(=O)[C@H](CCCCN)NC(=O)[C@@H](N)CCCCN)C(N)=O | 250 |  |  |  |  | Stability [2]: Unstable
H-KKLLKLLKLLLKKLLKLLKLLL-NH2 | < 15.6 |  | > 64 | > 64 | > 64 | MIC (Acinetobacter baumannii): > 64 µg/mL; MIC (Escherichia coli): > 64 µg/mL
CC[C@H](C)[C@H](NC(=O)[C@@H](NC(=O)[C@@H](NC(=O)[C@@H](CCCCN)NC(=O)[C@@H](NC(=O)[C@@H](NC(=O)[C@@H](CCCCN)NC(=O)[C@@H](NC(=O)[C@@H](NC(=O)[C@@H](CCCCN)NC(=O)[C@H](N)CCCCN)[C@@H](C)CC)[C@@H](C)CC)[C@@H](C)CC)[C@@H](C)CC)[C@@H](C)CC)[C@@H](C)CC)C(N)=O (H-[dK][dK]II[dK]II[dK]III-NH2) | 125 |  | > 64 |  | > 64 | 
CC(C)C[C@H](NC(=O)[C@H](CC(C)C)NC(=O)[C@H](CC(C)C)NC(=O)[C@H](CCCCN)NC(=O)[C@H](CC(C)C)NC(=O)[C@H](CC(C)C)NC(=O)[C@H](CCCCN)NC(=O)[C@@H](CC(C)C)NC(=O)[C@@H](CC(C)C)NC(=O)[C@@H](CCCCN)NC(=O)[C@@H](N)CCCCN)C(N)=O | < 15.6 | > 64 |  |  |  | 
CC(C)C[C@H](NC(=O)[C@H](CC(C)C)NC(=O)[C@H](CC(C)C)NC(=O)[C@H](CCCCN)NC(=O)[C@H](CC(C)C)NC(=O)[C@H](CC(C)C)NC(=O)[C@H](CCCCN)NC(=O)[C@H](CC(C)C)NC(=O)[C@H](CC(C)C)NC(=O)[C@H](CCCCN)NC(=O)[C@@H](N)CCCCN)C(N)=O | 125 |  |  |  |  | Activity (HEK293): Non-Toxic
CC(C)C[C@H](NC(=O)[C@H](CC(C)C)NC(=O)[C@H](CC(C)C)NC(=O)[C@@H](CCCCN)NC(=O)[C@H](CC(C)C)NC(=O)[C@H](CC(C)C)NC(=O)[C@@H](CCCCN)NC(=O)[C@H](CC(C)C)NC(=O)[C@H](CC(C)C)NC(=O)[C@@H](CCCCN)NC(=O)[C@@H](CCCCN)NC(=O)[C@H](CC(C)C)NC(=O)[C@H](CC(C)C)NC(=O)[C@H](CC(C)C)NC(=O)[C@@H](CCCCN)NC(=O)[C@H](CC(C)C)NC(=O)[C@H](CC(C)C)NC(=O)[C@@H](CCCCN)NC(=O)[C@H](CC(C)C)NC(=O)[C@H](CC(C)C)NC(=O)[C@@H](CCCCN)NC(=O)[C@H](N)CCCCN)C(N)=O (H-[dK][dK]LL[dK]LL[dK]LLL[dK][dK]LL[dK]LL[dK]LLL-NH2) | < 15.6 |  | > 64 | > 64 | > 64 | MIC (Acinetobacter baumannii): > 64 µg/mL
CC(C)C[C@H](NC(=O)[C@H](CC(C)C)NC(=O)[C@H](CC(C)C)NC(=O)[C@H](CCCCN)NC(=O)[C@H](CC(C)C)NC(=O)[C@H](CC(C)C)NC(=O)[C@H](CCCCN)NC(=O)[C@@H](CC(C)C)NC(=O)[C@H](CC(C)C)NC(=O)[C@@H](CCCCN)NC(=O)[C@@H](N)CCCCN)C(N)=O | < 15.6 | > 64 |  |  |  | 
CC(C)C[C@H](NC(=O)[C@H](CCCCN)NC(=O)[C@H](N)CCCCN)C(=O)N[C@@H](CC(C)C)C(=O)N[C@@H](CCCCN)C(=O)N[C@@H](CC(C)C)C(=O)N[C@@H](CC(C)C)C(=O)N[C@@H](CCCCN)C(=O)N[C@@H](CC(C)C)C(=O)N[C@@H](CC(C)C)C(=O)N[C@H](CC(C)C)C(N)=O | 62.5 |  |  |  |  | Activity (Pseudomonas aeruginosa [1]): Active
CC[C@H](C)[C@H](NC(=O)[C@@H](NC(=O)[C@@H](NC(=O)[C@@H](CCCNC(=N)N)NC(=O)[C@@H](NC(=O)[C@@H](NC(=O)[C@@H](CCCNC(=N)N)NC(=O)[C@@H](NC(=O)[C@@H](NC(=O)[C@@H](CCCNC(=N)N)NC(=O)[C@H](N)CCCNC(=N)N)[C@@H](C)CC)[C@@H](C)CC)[C@@H](C)CC)[C@@H](C)CC)[C@@H](C)CC)[C@@H](C)CC)C(N)=O (H-[dR][dR]II[dR]II[dR]III-NH2) | 250 |  | 8 (≈ 5.58 µM) | 4 (≈ 2.79 µM) | 32 (≈ 22.3 µM) | MIC (Acinetobacter baumannii): 8 µg/mL (≈ 5.58 µM); MIC (Escherichia coli): 8 µg/mL (≈ 5.58 µM); Activity (Cell membrane): 98%; Activity [4]: 8%
H-RRLLRLLRLLL-NH2 | 15.6 |  |  | 8 |  | Activity (Cell membrane): 30%; Activity [4]: 99%
H-RRIIRIIRIII-NH2 | 62.5 |  | 16 | 64 | 16 | MIC (Acinetobacter baumannii): 8 µg/mL; MIC (Escherichia coli): 16 µg/mL; Activity (Cell membrane): 99%; Activity [4]: 39%
H-KKIIKIIKIII-NH2 | 62.5 |  | > 64 | > 64 | > 64 | 
CC(C)C[C@H](NC(=O)[C@H](CC(C)C)NC(=O)[C@H](CC(C)C)NC(=O)[C@H](CCCCN)NC(=O)[C@@H](CC(C)C)NC(=O)[C@H](CC(C)C)NC(=O)[C@H](CCCCN)NC(=O)[C@@H](CC(C)C)NC(=O)[C@@H](CC(C)C)NC(=O)[C@@H](CCCCN)NC(=O)[C@@H](N)CCCCN)C(N)=O | 62.5 | > 64 |  |  |  | 

Reference: ChEMBL document CHEMBL5338802, “To Fold or Not to Fold: Diastereomeric Optimization of an α-Helical Antimicrobial Peptide” (J Med Chem, 2023)
